The test system of data set [1] is NCI/ADR-RES. Nature of the data set: Antiproliferative activity against human NCI/ADR-RES cells after 6 days by MTT assay. It counts as functional, cell-based. The note with it: 144 h. Summed up: (§1)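 Cells seeded overnight at 1500/well, then exposed to a range of concentrations for 6 d; viability by MTT (570 nm, background-subtracted, normalised to untreated control = 100%); EC50 from sigmoidal dose-response fit by non-linear least squares; mean ± SEM of at least 8 independent observations. MCF-7 in MEMα + 10% FBS; NCI/AdrRES in DMEM + 10% FCS with periodic 3 µM doxorubicin selection.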
In general terms: Formazan colour is commonly taken as a measure of viable cells.

The nature of data set [2]: Ratio of IC50 for human NCI/ADR-RES cells to IC50 for human MCF7 cells. It counts as functional. Summed up: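 IC50 in doxorubicin-selected P-gp-expressing NCI/AdrRES cells divided by IC50 in parental MCF-7, each from 6 d MTT viability dose-response curves fitted by non-linear regression.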
Data set [3] deals with MCF7. Nature of the data set: Antiproliferative activity against human MCF7 cells after 6 days by MTT assay. It counts as functional, cell-based. The note with it: MCF7, 144 h. Summed up:
as §1

The test system of data set [4] is MCF7. Nature of the data set: Cell cycle arrest in human MCF7 cells assessed as increase in accumulation at G2/M phase at 100 nM after 18 hrs by Hoechst 33342 staining based FACS analysis relative to control. It counts as functional. Summed up: (§2)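 Cells seeded 48 h beforehand, treated 18 h with test compounds at 10 µM or vincristine at 100 nM, then trypsinised and stained with Hoechst 33342 for 60 min; FACS read at 450 nm; % G2/M increase calculated relative to 0.1% DMSO vehicle; mean ± SEM of three independent experiments.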

In data set [5] the test system is PANC-1. Nature of the data set: Cell cycle arrest in human PANC1 cells assessed as accumulation at G1 phase at 100 nM after 18 hrs by Hoechst 33342 staining based FACS analysis (reference value: 70.7%). It counts as functional. (A flow cytometer gives signals particle by particle.)
In data set [6] the test system is PANC-1. Nature of the data set: Cell cycle arrest in human PANC1 cells assessed as accumulation at S phase at 100 nM after 18 hrs by Hoechst 33342 staining based FACS analysis (reference value: 11.1%). It counts as functional.
Data set [7] has as its system PANC-1. Nature of the data set: Cell cycle arrest in human PANC1 cells assessed as increase in accumulation at G2/M phase at 100 nM after 18 hrs by Hoechst 33342 staining based FACS analysis relative to control. It counts as functional. Summed up:
as §2

In data set [8] the test system is PANC-1. Nature of the data set: Cell cycle arrest in human PANC1 cells assessed as accumulation at G2/M phase at 100 nM after 18 hrs by Hoechst 33342 staining based FACS analysis (reference value: 13.7%). It counts as functional.
A short description of data set [9]: Absolute oral bioavailability in human at 150 mg. The note with it: in vivo. It counts as ADME, organism-based.
The next data set concerns HeLa. Nature of the data set: Cytotoxicity against human HeLa cells. It counts as functional, cell-based.
Data set [10] concerns PANC-1. Nature of the data set: Cell cycle arrest in human PANC1 cells assessed as accumulation at G2/M phase at 10 uM after 18 hrs by Hoechst 33342 staining based FACS analysis (reference value: 13.7%). It counts as functional.
In data set [11] the test system is PANC-1. Nature of the data set: Cell cycle arrest in human PANC1 cells assessed as increase in accumulation at G2/M phase at 10 uM after 18 hrs by Hoechst 33342 staining based FACS analysis relative to control. It counts as functional. Summed up:
as §2

The next data set is filed under the species Sus scrofa. Nature of the data set: Inhibition of pig tubulin polymerization assessed as Vmax of tubulin polymerization at 10 uM after 60 mins turbidimetric analysis (reference value: 27 +/- 2 milliOD/min).
Data set [12] is described as follows: Cytotoxicity against human Renal 1983 cells. It counts as functional, cell-based.
The test system of data set [13] is MCF7. Nature of the data set: Cell cycle arrest in human MCF7 cells assessed as increase in accumulation at G2/M phase at 10 uM after 18 hrs by Hoechst 33342 staining based FACS analysis relative to control. It counts as functional. Summed up:
as §2

The species named for data set [14] is Homo sapiens. Nature of the data set: Ratio of nicardipine activity to test compound activity for inhibition of P-gp in human NCI/ADR-RES cells assessed as rate of calcein-AM accumulation. It counts as cell-based. Summed up: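 Rate of calcein accumulation in NCI/AdrRES cells (1 µM calcein-AM in HBSS, fluorescence versus time, slope by linear regression) with the P-gp modulator nicardipine, compared to the rate with test compound.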

Data set [15] has as its system MCF7. Nature of the data set: Cytotoxicity against human MCF7 cells. It counts as functional, cell-based.
In data set [16] the test system is MCF7. Nature of the data set: Effect on calcein-AM accumulation in human wild type MCF7 cells at 1 uM by fluorescence assay. It counts as functional, cell-based. Summed up: (§3)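 Cells seeded at 2 × 10^3/well and grown 2 d, washed and placed in HBSS; test compound added at 2X in HBSS with DMSO ≤1% final, then calcein-AM at 1 µM final; intracellular fluorescence followed over time, rate taken as slope from linear regression.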

Data set [17] is described as follows: Binding affinity to recombinant P-gp cys-less mutant (unknown origin) in proteoliposomes assessed as increase in ATP hydrolysis rate after 40 mins by colorimetric assay. Also on record: species or system Homo sapiens. Summed up: (§4)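 P-gp expressed in High-Five insect cells via recombinant baculovirus, IMAC-purified and reconstituted into proteoliposomes; 0.1-0.5 µg incubated with 2 mM ATP and drug at 10^-9 to 10^-4 M for 40 min at 37 °C; liberated Pi measured colorimetrically; EC50 and extent of stimulation from dose-response fit against drug-free basal activity.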

Data set [18] relates to PANC-1. Nature of the data set: Cell cycle arrest in human PANC1 cells assessed as accumulation at S phase at 10 uM after 18 hrs by Hoechst 33342 staining based FACS analysis (reference value: 11.1%). It counts as functional.
Data set [19] is described as follows: Terminal half life in human. It counts as ADME, organism-based. The conditions noted are these: in vivo, read-out: beta t1/2 (converted).
The species entered for data set [20] is Homo sapiens. Nature of the data set: Binding affinity to recombinant P-gp cys-less mutant (unknown origin) in proteoliposomes assessed as increase in ATP hydrolysis rate at 10^-9 to 10^-4 M after 40 mins by colorimetric assay relative to basal control. Summed up:
as §4

The subject of data set [21] is PANC-1. Nature of the data set: Cell cycle arrest in human PANC1 cells assessed as accumulation at G1 phase at 10 uM after 18 hrs by Hoechst 33342 staining based FACS analysis (reference value: 70.7%). It counts as functional.
Data set [22] deals with NCI/ADR-RES. Nature of the data set: Inhibition of P-gp in human NCI/ADR-RES cells assessed as rate of calcein-AM accumulation at 1 uM by fluorescence assay. It counts as cell-based. Summed up: as §3
In data set [23] the test system is MCF7. Nature of the data set: Synergistic antiproliferative activity against human MCF7 cells assessed as reduction in cell viability at 0.1 uM after 6 days in presence of vinblastine by MTT assay. It counts as functional.
The subject of data set [24] is MCF7. Nature of the data set: Synergistic antiproliferative activity against human MCF7 cells assessed as reduction in cell viability at 0.3 uM after 6 days in presence of vinblastine by MTT assay. It counts as functional.
The species named for data set [25] is Homo sapiens. Nature of the data set: Inhibition of P-gp in human NCI/ADR-RES cells assessed as potentiation of vinblastine-induced cytotoxicity by measuring combination index at 1 uM compound concentration after 6 days by MTT assay. It counts as cell-based.
Data set [26] deals with MCF7. Nature of the data set: Synergistic antiproliferative activity against human MCF7 cells assessed as reduction in cell viability at 1 uM after 6 days in presence of vinblastine by MTT assay. It counts as functional.
The species entered for data set [27] is Homo sapiens. Nature of the data set: Inhibition of P-gp in human NCI/ADR-RES cells assessed as potentiation of vinblastine-induced cytotoxicity by measuring combination index at 0.1 uM compound concentration after 6 days by MTT assay. It counts as cell-based.
For data set [28], the species on record is Homo sapiens. Nature of the data set: Inhibition of P-gp in human NCI/ADR-RES cells assessed as potentiation of vinblastine-induced cytotoxicity by measuring combination index at 0.3 uM compound concentration after 6 days by MTT assay. It counts as cell-based.
Data set [29] has as its system MCF7. Nature of the data set: Cytotoxicity against human MCF7 cells assessed as reduction in cell viability after 5 days by cellTiter-blue assay. It counts as functional, cell-based. The note with it: MCF7, 120 h. A general note: The colour change of resazurin is a common sign of viable cells or microbes.
Another data set concerns PC-3. Nature of the data set: Cytotoxicity against human PC3 cells assessed as reduction in cell viability after 5 days by cellTiter-blue assay. It counts as functional, cell-based. The conditions noted are these: PC-3, 120 h.

pEC50, pIC50: −log10 of the molar value. Activity calls are given as the source filed them. No cut-off for these calls is given here.

As to `CC[C@]1(O)C[C@@H]2CN(CCc3c([nH]c4ccccc34)[C@@](C(=O)OC)(c3cc4c(cc3OC)N(C)[C@H]3[C@@](O)(C(=O)OC)[C@H](OC(C)=O)[C@]5(CC)C=CCN6CC[C@]43[C@@H]65)C2)C1` [VINBLASTINE], the pIC50 with NCI/ADR-RES [1] was 7.02; in the data set with MCF7 [3], 9.44. Moreover, in data set [2], the “Ratio IC50” value was determined as 267.
With `CC[C@]1(O)C[C@H]2CN(CCc3c([nH]c4ccccc34)[C@@](C(=O)OC)(c3cc4c(cc3OC)N(C=O)[C@H]3[C@@](O)(C(=O)OC)[C@H](OC(C)=O)[C@]5(CC)C=CCN6CC[C@]43[C@@H]65)C2)C1` [VINCRISTINE], the Activity stood at 283% in the data set with MCF7 [4]; 21.2% in the data set with PANC-1 [5]; 9.7% with PANC-1 [6]; 265% in the data set on PANC-1 [7]; 64.1% in the data set on PANC-1 [8].
Consider `COc1ccc2c(c1OC)C(=O)O[C@@H]2[C@H]1c2c(cc3c(c2OC)OCO3)CCN1C` [NOSCAPINE], for which the pIC50 in the data set on NCI/ADR-RES [1] was 4.76; in the data set with HeLa it was 4.60; in data set [12], 4.41; with MCF7 [15], 4.38; with MCF7 [3], 4.73. In [9], this compound registered a bioavailability of 30%. The Activity in the data set with PANC-1 [10] is 16.1%; in the data set with PANC-1 [11] it was 16%; with MCF7 [13], 2%; in the data set with PANC-1 [18], 10.8%; with PANC-1 [21] it was 69.3%; in the data set with NCI/ADR-RES [22], 26.7 RFU/min. In addition, the Vmax (milli optical density/minute) in the data set filed under Sus scrofa amounted to 20. Also, the Ratio in the data set filed under Homo sapiens [14] was 4. In addition, the result with MCF7 [16] was inactive. Besides, the pEC50 in data set [17] was 4.16. Moreover, the half-life in data set [19] was 4.5 h. For the same compound, the fold change (FC) in the data set listed under Homo sapiens [20] stood at 17.6.
In the case of `CCNC(=O)N1CCc2c(Br)c3c(c(OC)c2C1Cc1ccc(OC)cc1)OCO3` (stereo unspecified), the results for the pIC50 with NCI/ADR-RES [1] and with MCF7 [3] were 5.60 and 5.57, respectively. Moreover, the CI came out at 1.09 with MCF7 [23]; 1.02 in the data set with MCF7 [24]; 0.95 in the data set filed under Homo sapiens [25]; 1.5 in the data set on MCF7 [26]; 0.6 in the data set listed under Homo sapiens [27]; 0.57 in the data set filed under Homo sapiens [28]. Moreover, the Activity with PANC-1 [10] was 36.8%; in the data set on PANC-1 [11] it was 175%; in the data set on MCF7 [13], 208%; with PANC-1 [18], 7.7%; in the data set on PANC-1 [21], 53.5%; in the data set on NCI/ADR-RES [22] it was 78 RFU/min. Besides, the Vmax (milli optical density/minute) in the data set filed under Sus scrofa came to 20. The outcome in the data set on MCF7 [16] was inactive. In addition, the pEC50 in [17] is 5.62. Besides, the fold change (FC) in the data set filed under Homo sapiens [20] amounted to 6.2.
For `CCNC(=O)N1CCc2cc3c(c(OC)c2[C@@H]1[C@H]1OC(=O)c2c1ccc(OC)c2OC)OCO3`, the pEC50 with MCF7 [29] is 5.44; in the data set with PC-3 it was 5.17.

A word on the pIC50: it is −log10 of the IC50, conventionally taken in molar units. A low value points to a large IC50. What is called bioavailability is dose-corrected exposure relative to a reference, in per cent. Read a high bioavailability as good availability. Usually pEC50 stands for the negative decadic logarithm of the EC50, by convention in mol/L.

(Values after ChEMBL document CHEMBL4196179, “Synthesis and Pharmacological Evaluation of Noscapine-Inspired 5-Substituted Tetrahydroisoquinolines as Cytotoxic Agents” (J Med Chem, 2018).)
